In the library only some 5.8% were active in any assay of this set; here they are far more common.
IDH1 mut inh: inhibitors of IDH1 R132H reductase, primary screen, biochemical, plate reader, single point; diaphorase/resazurin fluorescence, 60 min; inhibition, % at 10 µM; hit rate 0.18% among 70,000; in the data active means inhibition above about 34%; inconclusive means no clear call, values can overlap the other calls; inactive means below about 11%;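 further: 0% = DMSO and 100% = no enzyme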
KDM4C inh: inhibitors of GASC-1 (KDM4C) histone demethylase, primary screen, biochemical, single concentration HTS | GST-KDM4C 2-372, H3K9me3 peptide, LANCE TR-FRET | inhibition, % at 12.5 µM | hit rate 0.15% among 96,000;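 active means mean replicate inhibition above about 25%, with at least 55% of replicates also reaching it, limit read from the data, passing the limit was not always enough; inconclusive means only one of those two conditions met; inactive means neither condition met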
Target sequence (Q9H3R0 2-372 limits assumed): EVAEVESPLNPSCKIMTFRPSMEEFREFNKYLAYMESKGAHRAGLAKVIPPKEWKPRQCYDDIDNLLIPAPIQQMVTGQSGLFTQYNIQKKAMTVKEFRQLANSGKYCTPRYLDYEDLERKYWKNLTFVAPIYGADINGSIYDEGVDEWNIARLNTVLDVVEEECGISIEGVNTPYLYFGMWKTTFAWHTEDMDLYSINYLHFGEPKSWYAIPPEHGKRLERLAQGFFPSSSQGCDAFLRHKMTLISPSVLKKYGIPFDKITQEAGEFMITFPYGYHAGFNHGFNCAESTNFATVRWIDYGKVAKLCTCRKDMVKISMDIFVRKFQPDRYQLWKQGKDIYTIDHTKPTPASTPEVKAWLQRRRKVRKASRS
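Compound: one test concentration per compound; Material: GST-GASC-1 enzyme fragment 2-372; Amount: GASC-1 enzyme at 10 nM final in reaction; Also added: H3K9me3 peptide substrate, Fe(II), 2-oxoglutarate; Technique: LANCE TR-FRET; Times: 30 min demethylation and 1 h detection at room temperature.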
Pf Dd2 inh: P. falciparum Dd2 growth inhibitors, primary screen, SYBR Green fluorescence, single dose replicates. 72 h; active compounds read low. activity change, % at 10 µM. hit rate 2.3% among 94,000; in the data active means activity change below about -80%; inconclusive means no clear call, values can overlap the other calls
T cruzi growth-1: T. cruzi intracellular proliferation inhibitors, primary screen, cell-based, beta-gal Tulahuen parasites, NIH3T3 host, luminescence. T. cruzi beta-gal in NIH3T3, GalScreen luminescence, 90 h. inhibition, % at 8.34 µM. hit rate 5.9% among 77,000. AID 624255, 2012;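 active means mean inhibition above about 93%, with at least 55% of replicates each passing it, limit read from the data, passing the limit was not always enough; inconclusive means only one of those two conditions holds; inactive means neither condition holds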
T cruzi growth-2: T. cruzi intracellular proliferation inhibitors, confirmation, cell-based, NIH3T3 host, beta-gal parasite, luminescence, cherry-pick | shares compounds with T cruzi growth-1 | T. cruzi beta-gal in NIH3T3, GalScreen luminescence, 90 h | inhibition, % at 8.35 µM | hit rate 72% among 5,600;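 active means mean replicate inhibition above about 95% and at least 55% of replicates individually reaching it, limit read from the data; inconclusive means only one of the two criteria is met; inactive means neither criterion is met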
T cruzi growth-3: inhibitors of intracellular T. cruzi replication, confirmation, NIH3T3 host cells, beta-gal parasites, cherry-pick, set 2. inhibition, % at 2.09 µM. shares compounds with T cruzi growth-1. T. cruzi beta-gal in NIH3T3, GalScreen luminescence, 90 h. hit rate 21% among 5,600. AID 651740, 2012;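 active means mean inhibition above about 95%, with at least 55% of replicates also reaching it, limit read from the data; inconclusive means meets just one of the two conditions; inactive means meets neither condition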;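 further: plate controls were neutral control median for no effect and positive control median for full effect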
3T3 cytotox: cytotoxicity in mouse NIH/3T3 fibroblasts, confirmation, cytotoxicity control for T. cruzi proliferation inhibitor project, cell-based, cherry-pick, single point; hit rate 14% among 5,600; shares compounds with T cruzi growth-1; NIH/3T3 viability, CellTiter-Glo ATP luminescence, 90 h; cytotoxicity (signal decrease), % at 8.35 µM;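 active means mean signal decrease across replicates above about 35% based on untreated-well scatter, with enough replicates individually passing, limit read from the data; inconclusive means no rule stated though some were filed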;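 further: 0% = median of neutral control wells and 100% = median of positive control wells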
NIH3T3 tox 2: NIH/3T3 fibroblast cytotoxicity, confirmation, cytotoxicity control, cell-based, cherry-pick, single point, set 2 | NIH/3T3 viability, CellTiter-Glo ATP luminescence, 90 h | AID 651744, 2012 | inhibition, % at 24.9 µM | hit rate 56% among 5,600 | shares compounds with T cruzi growth-1;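 active means mean loss of cell viability signal at or above a set limit, and enough replicates individually reaching it; inconclusive means meets only the mean limit or only the replicate share; inactive means meets neither condition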;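 further: 0% = median of neutral control wells and 100% = median of positive control wells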
Active calls of the source: *; ? = inconclusive; nt = no result given.

SMILES	IDH1 mut inh	KDM4C inh	Pf Dd2 inh	T cruzi growth-1	T cruzi growth-2	T cruzi growth-3	3T3 cytotox	NIH3T3 tox 2
CN1c2ccc(-c3cccc(F)c3)cc2[C@H]2[C@H](CCN2C(=O)C2CC2)[C@@H]1CO	nt	10	-8	117*	102*	64	-3	?
CCCNC(=O)N1[C@H](C#N)[C@H](c2ccc(C#Cc3ccc(F)cc3)cc2)[C@@H]1CO	nt	-1	-87*	?	101*	112*	-24	-1
COc1cccc(S(=O)(=O)N2CCCCN3[C@H](CO)[C@@H](c4ccc(-c5cccnc5)cc4)[C@H]3C2)c1	nt	0	2	55	nt	nt	nt	nt
CC(=O)c1ccc(NC(=O)CNS(=O)(=O)c2ccc(C(C)(C)C)cc2)cc1	0	nt	nt	nt	nt	nt	nt	nt
CC(C)NC(=O)N(C)C[C@H]1Oc2cc(C#Cc3ccc(F)cc3)ccc2S(=O)(=O)N([C@@H](C)CO)C[C@@H]1C	7	-3	-46	84	nt	nt	nt	nt
C[C@@H]1CN([C@H](C)CO)S(=O)(=O)c2ccc(C#Cc3ccccc3)cc2O[C@@H]1CN(C)C(=O)Nc1ccc2c(c1)OCO2	0	18	-76	130*	106*	107*	5	4
COc1ccccc1-c1ccc([C@H]2[C@@H](CO)N3CCCCN(C(=O)CN4CCOCC4)C[C@@H]23)cc1	nt	0	19	?	76	71	27	65*
CO[C@@H]1CN(C)C(=O)c2ccc(NC(=O)NC3CCCCC3)cc2OC[C@@H](C)N(CCc2ccccc2)C[C@H]1C	0	0	-79	118*	110*	51	22	10
CN1c2ccc(-c3ccc(F)cc3)cc2[C@@H]2[C@@H](CCN2C(=O)C2CCOCC2)[C@H]1CO	nt	0	1	105*	105*	94	-8	12
CN(C)C(=O)c1ccc(-c2ccc3c(c2)[C@@H]2[C@@H](CCN2C(=O)C2CCCC2)[C@H](CO)N3C)cc1	nt	2	-78	nt	nt	nt	nt	nt
COc1ccc(NC(=O)c2ccco2)cc1NC(=O)CSc1ccc(Cl)cc1	0	nt	nt	nt	nt	nt	nt	nt
CCS(=O)(=O)N1CCCCN2[C@H](CO)[C@@H](c3ccc(-c4cccc(C#N)c4)cc3)[C@H]2C1	nt	-2	-38	71	nt	nt	nt	nt
C[C@@H]1CCCCO[C@@H](CN(C)S(=O)(=O)c2ccccc2)[C@@H](C)CN([C@@H](C)CO)C(=O)c2cc(NC(=O)Nc3ccc(C(F)(F)F)cc3)ccc2O1	nt	1	-59	105*	103*	106*	37*	63*
Cc1nnc(SCC(=O)Nc2ccc(F)c(F)c2F)s1	0	nt	nt	nt	nt	nt	nt	nt
COc1cccc(C(=O)Nc2ccc3c(c2)OC[C@H](C)N(CCc2ccccc2)C[C@@H](C)[C@@H](OC)CN(C)C3=O)c1	0	-1	-35	119*	109*	62	13	-1
